Reference: the EternaBench riboswitch data

System: MS2 coat protein
Assay: apparent Kd, MS2 coat protein; higher = weaker binding; RNA-MaP array; theophylline 2 mM where present
In short: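 In 100 mM Tris-HCl pH 7.5, 80 mM KCl, 4 mM MgCl2, BSA, DTT, yeast tRNA and Tween-20, SNAP-549-labelled MS2 coat protein was titrated from 0.7 or 1.5 nM, doubling to 3 µM, over designs transcribed by stalled E. coli RNA polymerase on Illumina sequencing-chip clusters. This was done first without ligand, then with ligand held constant. After green signal was normalised to red-channel RNA signal and control-cluster median Fmax, the apparent Kd was taken as the median of filtered per-cluster binding-curve fits.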

[1] = designed as: OFF switch for theophylline, no ligand
[2] = ligand present: theophylline, designed as: OFF switch for theophylline
[3] = designed as: ON switch for theophylline, no ligand
[4] = ligand present: theophylline, designed as: ON switch for theophylline

Sequence	apparent Kd [1] [nM]	apparent Kd [2] [nM]	apparent Kd [3] [nM]	apparent Kd [4] [nM]
ACGAACUGUAGUGAUACCAGACGUACAUGAGGAUCACCCAUGUUGUAAACAUGGUGAAUAGUCCCUUGGCAGCACAGUUAGUUCG	182	738	–	–
ACUCGGUGUUUGUUGCUCCGAGUACGUGAUACCAGUUAAUUUUAUGGCCCUUGGCAGCAUGGGACAUGAGGAUCACCCAUGUUUA	–	–	375	396
UCGUGAGUUUCGGAUACCAGUGUUGUCGAUACAUGAGGAUCACCCAUGUUAGAGGAUGUACACCCUUGGCAGCCGGCUGUGGCGG	–	–	18.6	11.3
ACUUUGUCGGGUGAUACCAGCCUCGGCACAUCUCGUGCCGAACAUGAGGAUCACCCAUGUGGCCCUUGGCAGCACAUGACAAAUC	–	–	341	59.5
ACACAUGAGGAUCACCCAUGUUCAAUAGAUACCAGUGAUACGGUGCACCCUUGGCAGCUGUUGCUGAGUGAUGGUUCCCUCGGUA	–	–	41.3	65.4
AGACAUGAGGAUCACCCAUGUAGCAUGGAUACCAGAUCCAGAUUUAUCCCUUGGCAGCUGUGGUACAGUGAUGGAUUGCUCCUAG	79	122	–	–
AAUAACAUGAGGAUCACCCAUGUAAAAGAUACCAGAGUGAUGAUCCUCCCUUGGCAGCUUAACGCUGAUUGAUUACAAUCAGCGA	–	–	57.6	173
CAAACAUGAGGAUCACCCAUGUAAUCAGAUACCAGUGACGAAAGUCACCCUUGGCAGCUGAGUACAUAUUGGCAGAGGUGUUUGA	67	75	–	–
AUGCACCUCGUCCAGGCAAUCUUUAGUGAUACCAGCUAACUCCUUGGCCCUUGGCAGCACAUGAGGAUCACCCAUGUGCGACAUC	11.9	14	–	–
AGUGUUAUAACUGAUACCAGACCUUUGCUUAUACAUGAGGAUCACCCAUGUAAAAUGGCGGUCCCUUGGCAGCAGAGAAUACACA	–	–	33.5	12.5
AUAAGUAAGUUUUCGUGUUUUAUUACAGAUACCAGACUAUACGUUGUCCCUUGGCAGCUGGAUUACAUGAGGAUCACCCAUGUUG	24.5	54.3	–	–
CGGCCCUCACAUGAGGAUCACCCAUGUGAUACCAGCCUGGAAACAGGCCCUUGGCAGCACAGGUCAUCAAAAGAUGACCAAGCCG	12.5	63.9	–	–
AUAACAUGAGGAUCACCCAUGUUGAGUGAUACCAGACUAUGUAAUGUCCCUUGGCAGCACAAGUAAAGUUAUAAAUAAUGAUAGA	–	–	57.2	25.1
GAUAGUUGAAGGGAUACCAGCCUGGACAUGAGGAUCACCCAUGUAGCAUGUUUGAAACUGGGCCCUUGGCAGCCCAUAUUGUGUA	–	–	22.4	14.4
ACAUGAGGGAUGGAUACCAGCGACAUGAGGAUCACCCAUGUAUGAGGAUCAGCCAUGUUAUGCCCUUGGCAGCCACGAACAUCAG	26.6	226	–	–
CGACUACAGCGUGAUACCAGUGACAGAUACCAGUCUAGACAUGAGGAUCACCCAUGUACGCGCCCUUGGCAGCACACUAGAUCGA	–	–	89.4	49.9
AUAAGUACGUCAGAUACCAGACAGCCAGACUUACAUGAGGAUCACCCAUGUGGAUGGACGGUCCCUUGGCAGCUGGCCGCAAAAG	–	–	213	14.2
UGUAUGUGAUUUGAUACCAGAUCAGCUGGUUAUACAUGAGGAUCACCCAUGUUACUUUGGGUCCCUUGGCAGCAAAUCGCAUACU	–	–	487	28.4
UUAUUUAUAAUGGAUACCAGUCGUAUGGCCCGGCAUCCUGACAUGAGGAUCACCCAUGUCGACCCUUGGCAGCUGUUAUGGGUUU	13.5	20	–	–
GCAAUAACGAUUGAUACCAGCAUGUUAACAUGAGGAUCACCCAUGUUAAGGAUAACAUAAUGCCCUUGGCAGCAACGGAAAGCCG	–	–	24.3	14
UGUAACAUGAGGAUCACCCAUGUAAGUGAUACCAGAUAAGUAGUAGUCCCUUGGCAGCAUAUUGGGCAAGUGUAUAGUCUAUACG	–	–	49.8	53.5
AUCGUACCUGGUGAUACCAGCAAUUGCUCGUGACAUGAGGAUCACCCAUGUGGCCAGUGAUGCCCUUGGCAGCAUGGUCGGUGCA	–	–	164	89.3
